This is an account of results in ChEMBL document CHEMBL4431355, “Design and synthesis of benzylpiperidine inhibitors targeting the menin-MLL1 interface” (Bioorg Med Chem Lett, 2016).

Assay [1] deals with Menin/Histone-lysine N-methyltransferase MLL (Homo sapiens, UniProt O00255). As to the kind of experiment: Inhibition of human recombinant full length menin/MLL1 (unknown origin) interaction using Ac-SRWRFPARPGTGRR-Ahx-Ahx-K-FAM as substrate after 15 mins by fluorescence polarization binding assay. Type of assay: protein assay. A general note: In fluorescence polarisation assays a small probe gives low polarisation when free and higher when bound to something large.
Sequence of Menin/Histone-lysine N-methyltransferase MLL (O00255 whole entry): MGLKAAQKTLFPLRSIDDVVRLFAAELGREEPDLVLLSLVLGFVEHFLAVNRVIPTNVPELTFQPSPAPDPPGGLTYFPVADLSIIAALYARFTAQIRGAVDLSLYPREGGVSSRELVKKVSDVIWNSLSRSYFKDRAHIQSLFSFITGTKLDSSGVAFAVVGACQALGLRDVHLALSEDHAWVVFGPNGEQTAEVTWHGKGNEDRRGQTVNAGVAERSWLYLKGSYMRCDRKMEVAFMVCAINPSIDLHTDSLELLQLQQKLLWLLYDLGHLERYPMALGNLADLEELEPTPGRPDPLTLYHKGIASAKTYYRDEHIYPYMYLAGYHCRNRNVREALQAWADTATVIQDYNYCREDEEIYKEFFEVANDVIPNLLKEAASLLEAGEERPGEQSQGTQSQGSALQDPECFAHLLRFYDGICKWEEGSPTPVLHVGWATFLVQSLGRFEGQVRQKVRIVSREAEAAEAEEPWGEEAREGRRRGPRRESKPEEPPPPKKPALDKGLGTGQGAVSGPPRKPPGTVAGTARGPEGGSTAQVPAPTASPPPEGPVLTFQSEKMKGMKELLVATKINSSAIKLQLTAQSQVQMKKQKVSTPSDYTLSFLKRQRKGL
Sequence of Menin/Histone-lysine N-methyltransferase MLL (Q03164 1-2718 partner limits assumed): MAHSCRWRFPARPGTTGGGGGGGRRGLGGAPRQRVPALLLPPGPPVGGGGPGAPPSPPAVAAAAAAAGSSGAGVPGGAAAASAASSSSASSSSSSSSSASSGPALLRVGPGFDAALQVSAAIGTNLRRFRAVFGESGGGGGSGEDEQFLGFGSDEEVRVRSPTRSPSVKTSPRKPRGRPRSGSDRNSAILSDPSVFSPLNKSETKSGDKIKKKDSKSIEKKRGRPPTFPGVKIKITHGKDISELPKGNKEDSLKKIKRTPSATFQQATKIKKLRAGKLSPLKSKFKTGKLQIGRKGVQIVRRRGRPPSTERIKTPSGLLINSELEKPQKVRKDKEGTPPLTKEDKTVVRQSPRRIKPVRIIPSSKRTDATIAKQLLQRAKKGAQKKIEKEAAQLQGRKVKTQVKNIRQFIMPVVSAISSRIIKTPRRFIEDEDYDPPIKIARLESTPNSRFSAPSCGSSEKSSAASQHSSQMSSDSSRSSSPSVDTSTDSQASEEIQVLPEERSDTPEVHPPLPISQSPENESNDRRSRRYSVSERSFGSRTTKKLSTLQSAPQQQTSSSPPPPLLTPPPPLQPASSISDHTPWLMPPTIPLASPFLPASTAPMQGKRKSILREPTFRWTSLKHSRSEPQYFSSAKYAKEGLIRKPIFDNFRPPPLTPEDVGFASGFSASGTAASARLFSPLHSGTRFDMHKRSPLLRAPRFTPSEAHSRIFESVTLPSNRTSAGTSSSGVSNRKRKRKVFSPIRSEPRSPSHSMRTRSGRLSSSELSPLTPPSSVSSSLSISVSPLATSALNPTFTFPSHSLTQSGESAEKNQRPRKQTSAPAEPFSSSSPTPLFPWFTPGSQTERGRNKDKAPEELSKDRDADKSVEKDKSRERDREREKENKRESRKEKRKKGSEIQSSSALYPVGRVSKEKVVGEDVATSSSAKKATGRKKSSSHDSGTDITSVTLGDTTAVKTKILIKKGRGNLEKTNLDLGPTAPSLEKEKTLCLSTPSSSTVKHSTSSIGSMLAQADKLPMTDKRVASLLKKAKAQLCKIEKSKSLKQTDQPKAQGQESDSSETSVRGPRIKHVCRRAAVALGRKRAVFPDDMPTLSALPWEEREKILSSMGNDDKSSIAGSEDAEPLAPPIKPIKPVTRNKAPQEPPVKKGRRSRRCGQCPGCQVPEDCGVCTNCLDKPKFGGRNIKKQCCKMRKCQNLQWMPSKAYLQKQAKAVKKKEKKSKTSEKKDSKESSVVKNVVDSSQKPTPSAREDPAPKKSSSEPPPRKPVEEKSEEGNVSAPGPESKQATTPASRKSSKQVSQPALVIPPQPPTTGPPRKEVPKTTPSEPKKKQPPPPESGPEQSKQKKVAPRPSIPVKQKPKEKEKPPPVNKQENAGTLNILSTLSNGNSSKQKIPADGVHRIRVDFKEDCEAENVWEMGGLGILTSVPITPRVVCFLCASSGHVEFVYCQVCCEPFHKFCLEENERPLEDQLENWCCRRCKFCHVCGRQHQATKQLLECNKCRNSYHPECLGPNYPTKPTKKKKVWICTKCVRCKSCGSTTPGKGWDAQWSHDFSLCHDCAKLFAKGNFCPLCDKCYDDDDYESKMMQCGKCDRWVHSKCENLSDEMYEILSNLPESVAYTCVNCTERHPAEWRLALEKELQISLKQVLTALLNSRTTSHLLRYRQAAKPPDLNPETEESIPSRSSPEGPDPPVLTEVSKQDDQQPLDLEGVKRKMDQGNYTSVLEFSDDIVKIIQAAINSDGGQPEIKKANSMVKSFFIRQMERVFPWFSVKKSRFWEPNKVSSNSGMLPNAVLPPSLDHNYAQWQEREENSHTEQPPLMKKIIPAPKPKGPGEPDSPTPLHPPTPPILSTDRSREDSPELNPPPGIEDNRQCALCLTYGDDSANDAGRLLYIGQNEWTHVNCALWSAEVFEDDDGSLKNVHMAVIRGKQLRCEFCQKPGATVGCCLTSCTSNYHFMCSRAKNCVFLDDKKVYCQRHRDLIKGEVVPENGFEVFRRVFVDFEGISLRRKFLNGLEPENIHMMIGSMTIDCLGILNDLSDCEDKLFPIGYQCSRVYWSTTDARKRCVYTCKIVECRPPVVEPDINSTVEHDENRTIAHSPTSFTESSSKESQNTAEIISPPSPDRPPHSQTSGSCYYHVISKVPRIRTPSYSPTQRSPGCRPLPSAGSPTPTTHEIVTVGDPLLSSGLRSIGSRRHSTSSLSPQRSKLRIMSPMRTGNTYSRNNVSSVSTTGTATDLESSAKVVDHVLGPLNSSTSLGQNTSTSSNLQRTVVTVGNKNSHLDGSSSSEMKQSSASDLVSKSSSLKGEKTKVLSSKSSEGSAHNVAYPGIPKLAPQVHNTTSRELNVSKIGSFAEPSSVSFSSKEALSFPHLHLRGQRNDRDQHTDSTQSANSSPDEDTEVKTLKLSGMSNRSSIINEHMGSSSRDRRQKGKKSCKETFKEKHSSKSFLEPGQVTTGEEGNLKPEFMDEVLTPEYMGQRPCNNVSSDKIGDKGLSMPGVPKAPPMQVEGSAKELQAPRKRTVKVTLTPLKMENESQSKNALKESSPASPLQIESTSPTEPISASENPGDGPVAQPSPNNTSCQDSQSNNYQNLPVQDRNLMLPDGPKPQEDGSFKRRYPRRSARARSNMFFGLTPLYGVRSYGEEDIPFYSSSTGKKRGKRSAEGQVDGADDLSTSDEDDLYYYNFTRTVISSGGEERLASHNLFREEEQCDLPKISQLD
Sequence of Menin/Histone-lysine N-methyltransferase MLL (Q03164 2719-3969 partner limits assumed): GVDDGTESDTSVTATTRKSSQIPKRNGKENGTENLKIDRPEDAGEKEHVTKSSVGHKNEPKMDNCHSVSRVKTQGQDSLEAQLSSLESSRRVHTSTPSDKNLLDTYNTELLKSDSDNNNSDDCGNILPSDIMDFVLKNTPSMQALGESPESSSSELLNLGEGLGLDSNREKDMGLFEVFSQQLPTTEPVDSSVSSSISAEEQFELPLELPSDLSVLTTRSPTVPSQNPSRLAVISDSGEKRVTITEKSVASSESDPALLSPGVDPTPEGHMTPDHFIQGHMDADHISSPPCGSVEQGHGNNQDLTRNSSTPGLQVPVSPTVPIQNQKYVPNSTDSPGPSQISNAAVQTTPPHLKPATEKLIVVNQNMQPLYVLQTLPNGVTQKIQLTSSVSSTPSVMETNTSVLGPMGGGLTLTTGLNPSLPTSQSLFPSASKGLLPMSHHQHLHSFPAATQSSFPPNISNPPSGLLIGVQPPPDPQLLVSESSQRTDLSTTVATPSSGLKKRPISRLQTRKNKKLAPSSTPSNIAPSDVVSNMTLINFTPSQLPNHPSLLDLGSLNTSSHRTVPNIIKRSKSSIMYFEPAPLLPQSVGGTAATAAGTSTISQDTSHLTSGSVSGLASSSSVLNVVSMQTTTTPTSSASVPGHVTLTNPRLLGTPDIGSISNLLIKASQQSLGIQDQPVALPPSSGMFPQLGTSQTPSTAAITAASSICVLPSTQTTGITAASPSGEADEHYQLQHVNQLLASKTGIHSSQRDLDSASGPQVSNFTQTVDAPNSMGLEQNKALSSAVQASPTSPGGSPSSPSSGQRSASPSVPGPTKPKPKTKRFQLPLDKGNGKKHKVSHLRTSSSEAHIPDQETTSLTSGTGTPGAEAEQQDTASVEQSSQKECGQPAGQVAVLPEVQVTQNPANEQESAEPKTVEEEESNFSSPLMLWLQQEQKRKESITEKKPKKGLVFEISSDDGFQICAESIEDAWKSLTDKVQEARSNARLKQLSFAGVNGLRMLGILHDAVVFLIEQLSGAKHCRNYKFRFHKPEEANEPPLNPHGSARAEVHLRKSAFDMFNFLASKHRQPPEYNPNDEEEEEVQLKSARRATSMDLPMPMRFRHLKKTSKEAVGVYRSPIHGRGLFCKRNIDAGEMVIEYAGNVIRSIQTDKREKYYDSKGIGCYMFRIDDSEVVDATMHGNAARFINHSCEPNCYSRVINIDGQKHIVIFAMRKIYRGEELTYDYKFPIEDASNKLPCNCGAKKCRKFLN

In assay [2] the test system is MV4-11. As to the kind of experiment: Antiproliferative activity against human MV4-11 cells expressing MLL-AF4 after 7 days by MTS assay. It is filed as functional, cell-based. The conditions noted are these: for IC50: MV4-11, 168 h. An outline of the steps:
(§1)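 Cells exposed to compounds for 7 days in a proliferation assay. IC50 is given as mean ± SD of triplicate determinations. K562 cells were tested up to 20 μM.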

In assay [3] the test system is K562. The assay is described as follows: Antiproliferative activity against human K562 cells after 7 days by MTS assay. Type of assay: functional, cell-based. To be noted: K562, 168 h. An outline of the steps:
as §1

Assay [4] has as its target T1, Menin/Histone-lysine N-methyltransferase MLL (Homo sapiens) (UniProt O00255+Q03164). The assay is described as follows: Inhibition of menin/MLL1 interaction in human MV4-11 cells assessed as reduction in HOXA9 mRNA level after 6 days by qRT-PCR analysis. It is filed as cell-based. An outline of the steps:
(§2)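 MV-4-11 cells incubated with compound for 6 days. HOXA9 expression measured by quantitative real-time PCR, normalized to β-actin and expressed relative to DMSO-treated cells. Triplicate means ± SD; experiment repeated 3 times.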
For orientation: In qPCR the cycle at which signal appears reflects the starting amount.

For assay [5], the target named is T1, Menin/Histone-lysine N-methyltransferase MLL (Homo sapiens). The assay is described as follows: Inhibition of menin/MLL1 interaction in human MV4-11 cells assessed as reduction in HOXA9 mRNA level at 10 uM after 6 days by qRT-PCR analysis relative to control. Type of assay: cell-based. An outline of the steps: as §2
Assay [6] has the same target. As to the kind of experiment: Inhibition of human recombinant full length menin/MLL1 (unknown origin) interaction using Ac-SRWRFPARPGTGRR-Ahx-Ahx-K-FAM as substrate at 20 uM after 15 mins by fluorescence polarization binding assay. Type of assay: protein assay.

T1 sequence (O00255 whole entry): as the sequence (O00255 whole entry) above
T1 sequence (Q03164 1-2718 partner limits assumed): as the sequence (Q03164 1-2718 partner limits assumed) above
T1 sequence (Q03164 2719-3969 partner limits assumed): as the sequence (Q03164 2719-3969 partner limits assumed) above

For the compound `CN(C)CCCOc1cccc(CN2CCC(Nc3ncnc4sc(CC(F)(F)F)cc34)CC2)c1`, the IC50 (commonly the concentration that gives 50% inhibition) in assay [1] turned out to be 7350 nM.
In the case of `NCCOc1cccc(CN2CCC(Nc3ncnc4sc(CC(F)(F)F)cc34)CC2)c1`, the IC50 is 1220 nM in assay [1], 4150 nM in assay [2] and over 20000 nM in assay [3].
The matching figures for `CNCCCOc1cccc(CN2CCC(Nc3ncnc4sc(CC(F)(F)F)cc34)CC2)c1`: 1120 nM, 1650 nM and 9510 nM.
Regarding `Nc1cccc(CN2CCC(Nc3ncnc4sc(CC(F)(F)F)cc34)CC2)c1`, the IC50 in assay [1] was determined as 1260 nM.
Turning to `FC(F)(F)Cc1cc2c(NC3CCN(Cc4ccccc4)CC3)ncnc2s1`, the results for the IC50 in assay [1], in assay [2] and in assay [3] were 470 nM, 1020 nM and over 20000 nM, respectively. Also, in assay [2], the Activity entry is “Dose-dependent effect”.
On to `FC(F)(F)Cc1cc2c(NC3CCN(Cc4ccsc4)CC3)ncnc2s1`, for which the results for the IC50 in assay [1], in assay [2] and in assay [3] were 220 nM, 790 nM and over 20000 nM, respectively. The Activity entry in assay [2] is “Dose-dependent effect”. Further, the inhibition (usually the drop in the measured response relative to a control, in per cent) in assay [4] is “Dose-dependent effect”; in assay [5], 70%.
For the compound `CN1CCC(Oc2cccc(CN3CCC(Nc4ncnc5sc(CC(F)(F)F)cc45)CC3)c2)CC1`, the IC50 in assay [1] was determined as 2350 nM.
For `CN(C)CCOc1cccc(CN2CCC(Nc3ncnc4sc(CC(F)(F)F)cc34)CC2)c1`, the IC50 in assay [1] is 780 nM; in assay [2], 3490 nM; in assay [3] it was over 20000 nM.
For the compound `CC1(C)CN=C(N2CCN(c3ncnc4sc(CC(F)(F)F)cc34)CC2)S1`, the IC50 in assay [2] was 640 nM; in assay [3], over 20000 nM.
In the case of `FC(F)(F)Cc1cc2c(NC3CCN(Cc4ccc(-c5ccccc5)cc4)CC3)ncnc2s1`, the inhibition in assay [6] was 4.6%.
The same measure, in the same setting: the value for `FC(F)(F)Cc1cc2c(NC3CCN(Cc4ccc(C(F)(F)F)cc4)CC3)ncnc2s1` was -2.5%.
`N#Cc1ccc(NCCCN2CCN(c3ncnc4sc(CC(F)(F)F)cc34)CC2)cc1`: the figures for the IC50 in assay [1], in assay [2] and in assay [3] were 1540 nM, 2690 nM and over 20000 nM, respectively.
As for `CCCN1CCC(Nc2ncnc3sc(CC(F)(F)F)cc23)CC1`, the IC50 in assay [1] was 5670 nM.
Still for that read-out and setting: for `FC(F)(F)Cc1cc2c(NC3CCN(Cc4cccc(OC5CCNCC5)c4)CC3)ncnc2s1` the value was 13400 nM; for `Cc1cccc(CN2CCC(CNc3ncnc4sc(CC(F)(F)F)cc34)CC2)c1`, 3800 nM.
With `FC(F)(F)Cc1cc2c(NC3CCN(Cc4cccc5ccccc45)CC3)ncnc2s1`, in assay [6], the inhibition worked out at 2.4%.
On the same count and under the same terms, for `FC(F)(F)Cc1cc2c(NC3CCN(Cc4ccc5ccccc5c4)CC3)ncnc2s1` the value was 15.6%.
With `FC(F)(F)Cc1cc2c(NC3CCN(Cc4ccco4)CC3)ncnc2s1`, in assay [1], the IC50 came to 4690 nM.
Take `FC(F)(F)Cc1cc2c(NC3CCN(Cc4ccncc4)CC3)ncnc2s1`: the 50% inhibitory concentration (IC50) in assay [1] came to 2700 nM.
For `N#Cc1ccc(CN2CCC(CNc3ncnc4sc(CC(F)(F)F)cc34)CC2)cc1`, in assay [6], the inhibition came to 33.4%.
As to `FC(F)(F)Cc1cc2c(NC3CCNCC3)ncnc2s1`, in assay [1], the concentration for half-maximal inhibition (IC50) came out at 32800 nM.
Take `Fc1ccc(CN2CCC(Nc3ncnc4sc(CC(F)(F)F)cc34)CC2)cc1`: the figures for the IC50 in assay [1], in assay [2] and in assay [3] were 2000 nM, 6320 nM and over 20000 nM, respectively.
The corresponding values for `Fc1ccc(CN2CCC(CNc3ncnc4sc(CC(F)(F)F)cc34)CC2)cc1` are 1170 nM, 2980 nM and over 20000 nM.
With `COc1ccc(CN2CCC(Nc3ncnc4sc(CC(F)(F)F)cc34)CC2)cc1`, the IC50 is 640 nM in assay [1], 2420 nM in assay [2] and over 20000 nM in assay [3].
As for `N#Cc1ccc(OCCCN2CCN(c3ncnc4sc(CC(F)(F)F)cc34)CC2)cc1`, the IC50 in assay [1] worked out at 430 nM; in assay [2], 1020 nM; in assay [3], 9120 nM. Besides, the Activity entry in assay [2] was “Dose-dependent effect”.
On to `FC(F)(F)Cc1cc2c(NCC3CCN(Cc4ccccc4)CC3)ncnc2s1`, for which the IC50 in assay [1] was 2240 nM; in assay [2], 2330 nM; in assay [3], over 20000 nM.
With `N#Cc1ccc(CN2CCC(Nc3ncnc4sc(CC(F)(F)F)cc34)CC2)cc1`, in assay [6], the inhibition amounted to 25%.
For the compound `FC(F)(F)Cc1cc2c(NC3CCN(CC4CC4)CC3)ncnc2s1`, the IC50 in assay [1] was 770 nM; in assay [2], 6490 nM; in assay [3], over 20000 nM.
`N#Cc1ccc(NCCN2CCN(c3ncnc4sc(CC(F)(F)F)cc34)CC2)cc1`: the IC50 in assay [1] is over 20000 nM.
In the case of `FC(F)(F)Cc1cc2c(Nc3ccc(Cc4ccccc4)cc3)ncnc2s1`, in assay [6], the inhibition came out at 2%.
Turning to `C#CCN1CCC(Nc2ncnc3sc(CC(F)(F)F)cc23)CC1`, in assay [6], the inhibition came out at 31.3%.
For the compound `FC(F)(F)Cc1cc2c(NCC3CCN(Cc4ccc(C(F)(F)F)cc4)CC3)ncnc2s1`, the inhibition in assay [6] stood at 18.5%.
Still for that read-out and setting: the value for `O=[N+]([O-])c1cccc(CN2CCC(Nc3ncnc4sc(CC(F)(F)F)cc34)CC2)c1` was 43%.
Take `COc1ccc(CN2CCC(CNc3ncnc4sc(CC(F)(F)F)cc34)CC2)cc1`: the half-maximal inhibitory concentration (IC50) in assay [1] is 1070 nM; in assay [2], 1280 nM; in assay [3], over 20000 nM.
For `NCCCOc1cccc(CN2CCC(Nc3ncnc4sc(CC(F)(F)F)cc34)CC2)c1`, the IC50 in assay [1] was 670 nM; in assay [2] it was 390 nM; in assay [3] it was over 20000 nM. In assay [2], the Activity result was “Dose-dependent effect”. In addition, the inhibition result in assay [4] is “Dose-dependent effect”.
For the compound `N#Cc1ccc(OCCN2CCN(c3ncnc4sc(CC(F)(F)F)cc34)CC2)cc1`, the IC50 in assay [1] was over 20000 nM.
Still for that read-out and setting: for `FC(F)(F)Cc1cc2c(NC3CCN(CCc4ccccc4)CC3)ncnc2s1` the value was 1800 nM.
